These results are taken from ChEMBL document CHEMBL4334482, “Cysteine Residue Containing Merocytochalasans and 17,18-seco-Aspochalasins from Aspergillus micronesiensis” (J Nat Prod, 2019).

Assay [1] deals with A549. In words: Cytotoxicity against human A549 cells assessed as reduction in cell viability by MTS assay. The assay is classed as functional, cell-based. In short, it runs like this:
(§1)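 In vitro cytotoxicity was tested on a panel of five human cancer lines (HL60, A549, Hep3B, MCF-7, SW480), following an earlier published method. Values are reported as IC50 in μM.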
In general terms: Tetrazolium assays rely on reduction of a dye to a coloured formazan, in cell work by metabolically active cells.

Assay [2] has as its system Hep 3B2. In words: Cytotoxicity against human Hep3B cells assessed as reduction in cell viability by MTS assay. The assay is classed as functional, cell-based. In short, it runs like this: as §1
Assay [3] relates to HL-60. In words: Cytotoxicity against human HL60 cells assessed as reduction in cell viability by MTS assay. The assay is classed as functional, cell-based. In short, it runs like this:
as §1

Assay [4] relates to SW480. In words: Cytotoxicity against human SW480 cells assessed as reduction in cell viability by MTS assay. The assay is classed as functional, cell-based. In short, it runs like this: as §1
In assay [5] the test system is MCF7. In words: Cytotoxicity against human MCF7 cells assessed as reduction in cell viability by MTS assay. The class given is functional, cell-based. In short, it runs like this: as §1
Assay [6] has as its system Staphylococcus aureus. In words: Antibacterial activity against methicillin-resistant Staphylococcus aureus. The class given is functional.
The subject of assay [7] is Candida albicans. In words: Antifungal activity against Candida albicans assessed as reduction in fungal growth incubated for 48 hrs by two fold serial dilution method. The assay is classed as functional.
Assay [8] deals with Staphylococcus aureus. In words: Antibacterial activity against Staphylococcus aureus. The class given is functional.

Converted amounts (≈) assume the structure as drawn. The source made the active and inactive calls. No cut-off for these calls is given here.

On to `COC(=O)CCC(=O)[C@@]12C(=O)N[C@@H](CC(C)C)[C@@H]1[C@H](C)C(C)=C[C@@H]2/C=C(\C)CCC(=O)O`, for which the result in assay [1], in assay [2], in assay [3], in assay [4] and in assay [5] was inactive.
One may read the MIC50 as the lowest concentration that inhibits either 50% of growth or 50% of the strains tested, depending on the study. Broadly, the MIC90 is an inhibitory concentration at the 90% level, which refers to growth in some studies and to a panel of isolates in others. What is called IC50 is the concentration at which inhibition is half-maximal. `COC(=O)[C@H](O)CS[C@@H]1CC(=O)[C@H](O)CC/C(C)=C/[C@H]2C=C(C)[C@@H](C)[C@H]3[C@H](CC(C)C)NC(=O)[C@]32C1=O`: the MIC50 in assay [6] was found to be 10.6 µg/mL (≈ 19.8 µM); in assay [7], 94.7 µg/mL (≈ 177 µM); in assay [8] it was 14.5 µg/mL (≈ 27.1 µM). Further, the MIC90 was 14.7 µg/mL (≈ 27.4 µM) in assay [6], more than 100 µg/mL in assay [7] and 27 µg/mL (≈ 50.4 µM) in assay [8]. The IC50 in assay [1] was determined as 16.7 µM; in assay [2] it was 8.2 µM; in assay [3], 3 µM; in assay [4] it was 13.6 µM; in assay [5] it was 17.1 µM.
On to `CC(=O)NCCS[C@@H]1CC(=O)[C@H](O)CC/C(C)=C/[C@H]2C=C(C)[C@@H](C)[C@H]3[C@H](CC(C)C)NC(=O)[C@]32C1=O`, for which the MIC50 in assay [6] is 17.5 µg/mL (≈ 33.7 µM); in assay [7], 43.3 µg/mL (≈ 83.5 µM); in assay [8] it was 40.8 µg/mL (≈ 78.7 µM). The MIC90 is 28.4 µg/mL (≈ 54.8 µM) in assay [6], 89.9 µg/mL (≈ 173 µM) in assay [7] and 58.5 µg/mL (≈ 113 µM) in assay [8]. Also, the concentration for half-maximal inhibition (IC50) in assay [1] is more than 20 µM; in assay [2], 19.9 µM; in assay [3], 9.3 µM; in assay [4] it was 10.1 µM; in assay [5], 16.1 µM.
For the molecule `COC(=O)CC/C(C)=C/[C@H]1C=C(C)[C@@H](C)[C@H]2[C@H](CC(C)C)NC(=O)[C@]21C(=O)CCC(=O)O`, the outcome in assay [1], in assay [2], in assay [3], in assay [4] and in assay [5] was inactive.
